Paper PMC3064429 (Bioorganic & medicinal chemistry, 2011)
Blank lines part the entries; values can stand above or below the molecule they belong to.

Key:
σ1 receptor [1] = target: σ1 receptor (Cavia porcellus, UniProt Q60492); assay: Competition binding assay at σ1 receptors with [3H]; parameters: species or system guinea pig
σ2 receptor [2] = target: T1, σ2 receptor (Cavia porcellus, UniProt H0V073); assay: Competition binding assay at σ2 receptors with [3H]DTG / 500 nM; parameters: species or system guinea pig
T1 sequence (H0V073 1-176): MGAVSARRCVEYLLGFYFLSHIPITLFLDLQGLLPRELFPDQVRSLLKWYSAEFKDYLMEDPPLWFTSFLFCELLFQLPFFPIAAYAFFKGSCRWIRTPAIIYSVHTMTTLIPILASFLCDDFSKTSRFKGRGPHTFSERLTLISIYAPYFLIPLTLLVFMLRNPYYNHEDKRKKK

[3] = Compound stability in stock buffer for in vitro binding assays; assay type: physicochemical; details: for Purity by HPLC after 25 days in stock buffer: 10^-3 M in water with 1% EtOH and 0.1% or 2.5% AcOH; for State after 25 days in stock buffer: stock buffer 2.5% AcOH, 1% EtOH in water
Procedure, shortened: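 Those prepared as HCl or oxalate salts were held instead in 0.1% AcOH with 1% EtOH. After 25 days in stock buffer, purity of each compound was analysed by analytical HPLC.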

σ2 receptor [4] = details: cited from earlier work
σ1 receptor [5] = details: cited from earlier work

Chain of σ1 receptor (Cavia porcellus, UniProt Q60492) (Q60492 whole entry): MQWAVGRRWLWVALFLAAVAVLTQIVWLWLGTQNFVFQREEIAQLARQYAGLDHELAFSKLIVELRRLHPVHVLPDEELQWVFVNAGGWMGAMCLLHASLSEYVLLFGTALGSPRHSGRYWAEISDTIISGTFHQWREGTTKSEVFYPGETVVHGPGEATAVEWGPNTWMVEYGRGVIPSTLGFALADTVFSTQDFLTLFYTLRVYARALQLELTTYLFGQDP

Molecule: 5-bromo-N-(4-(7,8-dimethoxy-2,3,4,5-tetrahydro-1H-benzo[b]azepin-1-yl)butyl)-2,3-dimethoxybenzamide [Compound 7]
Poorer σ1 affinity relative to 6 (σ1 receptor [1]; 7 (7R-1) vs. 6 (7R-2)): 20%
Ki (σ1 receptor [1]; read-out: Ki (nM) σ1, [3H](+)-PTZ, guinea pig brain membranes, mean ± SEM, n = 4): 2560 ± 175 nM
Poorer σ2 affinity relative to 6 (σ2 receptor [2]; 7 (7R-1) vs. 6 (7R-2)): ~30 times
Selectivity Ki σ1 / Ki σ2 (σ2 receptor [2]; ratio of Ki values): 0.29
Purity by HPLC after 25 days in stock buffer [3]: exceeded 95%

Molecule: COc1cc2c(cc1OC)CN(CCCCNC(=O)c1cc(Br)cc(OC)c1OC)CC2 [Compound 1]
Ki (σ2 receptor [4]; read-out: Ki (nM) σ2): 8.2 nM

Molecule: COc1ccc(CCNCCCCNC(=O)c2cc(Br)cc(OC)c2OC)cc1OC [Compound 2]
Change in σ1 affinity relative to 1 (σ1 receptor [5]): no change
Decrease in σ2 affinity relative to 1 (σ2 receptor [4]; relative to 1): 1700 fold

Molecule: COc1cc2c(cc1OC)CN(CCCCNC(=O)c1cc(Br)cc(OC)c1OC)C2 [Compound 3, 5-bromo-N-(4-(5,6-dimethoxyisoindolin-2-yl)butyl)-2,3-dimethoxybenzamide]
Decrease in σ1 affinity relative to 1 (σ1 receptor [1]; relative to 1): approximately 50%
Improvement of σ2 affinity over that of 1 (σ2 receptor [2]; relative to 1): 70%
Purity by HPLC after 25 days in stock buffer [3]: exceeded 95%

Molecule: COc1cc2c(cc1OC)CCN(CCCCNC(=O)c1cc(Br)cc(OC)c1OC)CC2 [Compound 4, 5-bromo-N-(4-(7,8-dimethoxy-4,5-dihydro-1H-benzo[d]azepin-3(2H)-yl)butyl)-2,3-dimethoxybenzamide]
Poorest σ1 affinity by a factor compared to 6 and 7 (σ1 receptor [1]; compared to 6 (7R-2) and 7 (7R-1)): 2
Purity by HPLC after 25 days in stock buffer [3]: exceeded 95%

Molecule: COc1cc2c(cc1OC)N(CCCCNC(=O)c1cc(Br)cc(OC)c1OC)CC2 [Compound 5, 5-bromo-N-(4-(5,6-dimethoxyindolin-1-yl)butyl)-2,3-dimethoxybenzamide]
Poorer σ1 affinity, 3 vs. 5 (σ1 receptor [1]; 3 (5R-2) vs. 5 (5R-1)): 3 times
State after 25 days in stock buffer [3]: totally decomposed

More lines, now with the values ahead:

Purity by HPLC after 25 days in stock buffer [3]: exceeded 95%
Molecule: 5-bromo-N-(4-((3,4-dimethoxyphenethyl)(methyl)amino)butyl)-2,3-dimethoxybenzamide [Compound 9]

Purity by HPLC after 25 days in stock buffer [3]: exceeded 95%
Molecule: COc1cc2c(cc1OC)CN(CCCCNC(=O)c1cc(Br)cc(OC)c1OC)CCC2 [Compound 6, 5-bromo-N-(4-(7,8-dimethoxy-4,5-dihydro-1H-benzo[c]azepin-2(3H)-yl)butyl)-2,3-dimethoxybenzamide]

σ1 affinity decreased by a factor, relative to 1 (σ1 receptor [1]; relative to 1 (Mach Lead)): 5
σ2 affinity relative to 1 (in words) (σ2 receptor [2]; relative to 1 (Mach Lead)): totally ablated
State after 25 days in stock buffer [3]: totally decomposed
Molecule: COc1cc2c(cc1OC)N(CCCCNC(=O)c1cc(Br)cc(OC)c1OC)CCC2 [Compound 8, 5-bromo-N-(4-(6,7-dimethoxy-3,4-dihydroquinolin-1(2H)-yl)butyl)-2,3-dimethoxybenzamide]
